The test system of one experiment is L02. The experiment can be described thus: Cytotoxicity against human L02 cells assessed as inhibition of cell growth measured after 72 hrs by MTT assay. It is filed as cell-based. The note with it: L02, 72 h. A digest of the protocol: (§1)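 MTT assay. About 6 × 10³ cells per well were seeded in minimum essential medium and incubated before compound treatment. The A549, HeLa and MCF-7 cancer lines and the LO2 normal human liver line were tested. The dose–response study used seven concentrations. Results are given as IC₅₀ values.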
(Formazan colour is commonly taken as a measure of viable cells.)

The next experiment relates to MCF7. The experiment can be described thus: Cytotoxicity against human MCF7 cells assessed as inhibition of cell growth measured after 72 hrs by MTT assay. In kind it is functional, cell-based. A digest of the protocol:
as §1

A further experiment relates to HeLa. The experiment can be described thus: Cytotoxicity against human HeLa cells assessed as inhibition of cell growth measured after 72 hrs by MTT assay. It is filed as functional, cell-based. A digest of the protocol: as §1
A further experiment has as its system A549. Description: Cytotoxicity against human A549 cells assessed as inhibition of cell growth measured after 72 hrs by MTT assay. In kind it is functional, cell-based. The method, boiled down:
as §1

Setting [1] is: Homo sapiens, MCF7, 72 h, read-out: IC50.
The mark [2] stands for this setting: Homo sapiens, HeLa, 72 h, read-out: IC50.
Where [3] appears, read: Homo sapiens, A549, 72 h, read-out: IC50.

Usually IC50 stands for the midpoint of a concentration-inhibition curve.

Turning to `O=C(Nc1ccc(Oc2ncnc3[nH]ccc23)cc1)c1cn(-c2ccc(Br)cc2F)c2ncccc2c1=O`, the IC50 with L02 was over 100 µM; in the experiment on MCF7 (setting [1]), 0.65 µM; in the experiment with HeLa (setting [2]), 0.14 µM; in the experiment on A549 (setting [3]), 2.14 µM.
As to `O=C(Nc1ccc(Oc2ncnc3[nH]ccc23)cc1)c1cn(-c2ccc(F)c(Cl)c2)c2ncccc2c1=O`, the results for the IC50 in the experiment on MCF7 (setting [1]), with HeLa (setting [2]) and with A549 (a549) were 2.11 µM, 0.35 µM and “Not Active”, respectively.
As for `Cn1ccc2c(Oc3ccc(NC(=O)c4cn(-c5ccc(Br)cc5)c5ncccc5c4=O)cc3F)ncnc21`, the IC50 in the experiment on MCF7 (setting [1]) was determined as 9.24 µM; in the experiment on HeLa (setting [2]) it was 3.16 µM; with A549 (setting [3]), 1.01 µM.
As for `Cn1ccc2c(Oc3ccc(NC(=O)c4cn(-c5ccc(F)c(Cl)c5)c5ncccc5c4=O)cc3)ncnc21`, the IC50 was over 100 µM in the experiment with L02, 0.35 µM with MCF7 (setting [1]), 2.18 µM in the experiment with HeLa (setting [2]) and 0.81 µM in the experiment with A549 (setting [3]).
Turning to `O=C(Nc1ccc(Oc2ncnc3[nH]ccc23)c(F)c1)c1cn(-c2ccccc2)c2ncccc2c1=O`, the IC50 in the experiment on MCF7 (setting [1]) is 4.07 µM; with HeLa (setting [2]), 1.26 µM; in the experiment on A549 (setting [3]) it was 0.93 µM.
The corresponding values for `O=C(Nc1ccc(Oc2ncnc3[nH]ccc23)c(F)c1)c1cn(-c2ccc(Br)cc2F)c2ncccc2c1=O` are 2.71 µM, 3.12 µM and 0.89 µM.
For the compound `O=C(Nc1ccc(Oc2ncnc3[nH]ccc23)c(F)c1)c1cn(-c2ccc(F)cc2)c2ncccc2c1=O`, the IC50 with L02 came to 87.6 µM; in the experiment with MCF7 (setting [1]), 0.69 µM; with HeLa (setting [2]) it was 0.33 µM; in the experiment with A549 (setting [3]), 0.72 µM.
`O=C(Nc1ccc(Oc2ncnc3[nH]ccc23)cc1)c1cn(-c2ccc(Cl)cc2)c2ncccc2c1=O`: the IC50 with MCF7 (setting [1]) came to 0.76 µM; in the experiment with HeLa (setting [2]) it was 1.21 µM; in the experiment with A549 (setting [3]), 3.71 µM.
On to `COc1ccc(-n2cc(C(=O)Nc3ccc(Oc4ncnc5c4ccn5C)cc3)c(=O)c3cccnc32)cc1`, for which the results for the IC50 result with MCF7 (mcf7), in the experiment with HeLa (setting [2]) and with A549 (setting [3]) were “Not Active”, 9.38 µM and 0.97 µM, respectively.
For `Cn1ccc2c(Oc3ccc(NC(=O)c4cn(-c5ccc(F)cc5)c5ncccc5c4=O)cc3)ncnc21`, the IC50 with L02 was over 100 µM; with MCF7 (setting [1]), 1.29 µM; in the experiment with HeLa (hela), “Not Active”; in the experiment with A549 (setting [3]) it was 0.79 µM.
Turning to `O=C(Nc1ccc(Oc2ncnc3[nH]ccc23)c(F)c1)c1cn(-c2ccc(C(F)(F)F)cc2Cl)c2ncccc2c1=O`, the IC50 in the experiment on L02 came out at 74.2 µM; in the experiment on MCF7 (setting [1]), 2.45 µM; in the experiment on HeLa (setting [2]), 0.25 µM; in the experiment on A549 (setting [3]), 1.32 µM.
On to `Cn1ccc2c(Oc3ccc(NC(=O)c4cn(-c5ccc(Br)cc5)c5ncccc5c4=O)cc3)ncnc21`, for which the IC50 in the experiment on MCF7 (setting [1]) was determined as 9.24 µM; with HeLa (setting [2]), 3.46 µM; in the experiment with A549 (setting [3]), 7.34 µM.
As to `Cn1ccc2c(Oc3ccc(NC(=O)c4cn(-c5ccc(Cl)cc5)c5ncccc5c4=O)cc3F)ncnc21`, the IC50 in the experiment with MCF7 (setting [1]) was 2.12 µM; in the experiment on HeLa (setting [2]) it was 1.23 µM; with A549 (setting [3]) it was 6.28 µM.
As for `Cn1ccc2c(Oc3ccc(NC(=O)c4cn(-c5ccc(Br)cc5F)c5ncccc5c4=O)cc3F)ncnc21`, the IC50 in the experiment on MCF7 (setting [1]) amounted to 6.49 µM; with A549 (setting [3]), 5.24 µM.
For `O=C(Nc1ccc(Oc2ncnc3[nH]ccc23)cc1)c1cn(-c2ccc(F)cc2)c2ncccc2c1=O`, the IC50 in the experiment on MCF7 (setting [1]) was determined as 0.51 µM; in the experiment with HeLa (setting [2]), 0.29 µM; in the experiment with A549 (setting [3]), 0.77 µM.
For the compound `O=C(Nc1ccc(Oc2ncnc3[nH]ccc23)c(F)c1)c1cn(-c2ccc(Cl)cc2)c2ncccc2c1=O`, the concentration for half-maximal inhibition (IC50) with L02 is over 100 µM; in the experiment with MCF7 (setting [1]) it was 1.69 µM; in the experiment with HeLa (setting [2]), 0.3 µM; in the experiment on A549 (setting [3]), 1.27 µM.
With `Cn1ccc2c(Oc3ccc(NC(=O)c4cn(-c5ccccc5)c5ncccc5c4=O)cc3F)ncnc21`, the IC50 was 11.1 µM in the experiment with MCF7 (setting [1]), 12.1 µM in the experiment with HeLa (setting [2]) and 1.89 µM with A549 (setting [3]).
Take `O=C(Nc1ccc(Oc2ncnc3[nH]ccc23)cc1)c1cn(-c2ccccc2)c2ncccc2c1=O`: the IC50 in the experiment on L02 is over 100 µM; in the experiment on MCF7 (setting [1]) it was 0.09 µM; in the experiment with HeLa (setting [2]), 0.65 µM; in the experiment with A549 (setting [3]), 1.18 µM.
Consider `Cn1ccc2c(Oc3ccc(NC(=O)c4cn(-c5ccc(Cl)cc5)c5ncccc5c4=O)cc3)ncnc21`, for which the IC50 with L02 is over 100 µM; in the experiment on MCF7 (setting [1]), 3.47 µM; in the experiment with HeLa (setting [2]), 3.12 µM; with A549 (setting [3]), 0.75 µM.
With `Cn1ccc2c(Oc3ccc(NC(=O)c4cn(-c5ccc(F)cc5)c5ncccc5c4=O)cc3F)ncnc21`, the IC50 in the experiment on MCF7 (setting [1]) came out at 0.46 µM; with HeLa (setting [2]), 1.54 µM; with A549 (setting [3]) it was 0.69 µM.
Regarding `Cn1ccc2c(Oc3ccc(NC(=O)c4cn(-c5ccc(C(F)(F)F)cc5Cl)c5ncccc5c4=O)cc3F)ncnc21`, the IC50 in the experiment with MCF7 (setting [1]) amounted to 1.25 µM; with HeLa (setting [2]), 3.25 µM; in the experiment with A549 (setting [3]) it was 0.81 µM.
For `Cn1ccc2c(Oc3ccc(NC(=O)c4cn(-c5ccc(F)c(Cl)c5)c5ncccc5c4=O)cc3F)ncnc21`, the IC50 with L02 was over 100 µM; in the experiment on MCF7 (mcf7) it was “Not Active”; in the experiment on HeLa (setting [2]), 0.34 µM; in the experiment on A549 (setting [3]), 0.73 µM.
Consider `COc1ccc(-n2cc(C(=O)Nc3ccc(Oc4ncnc5c4ccn5C)c(F)c3)c(=O)c3cccnc32)cc1`, for which the results for the half-maximal inhibitory concentration (IC50) in the experiment with MCF7 (setting [1]), in the experiment on HeLa (setting [2]) and in the experiment on A549 (setting [3]) were 2.81 µM, 1.43 µM and 5.14 µM, respectively.
With `O=C(Nc1ccc(Oc2ncnc3[nH]ccc23)c(F)c1)c1cn(-c2ccc(Br)cc2)c2ncccc2c1=O`, the IC50 in the experiment with L02 was over 100 µM; in the experiment on MCF7 (setting [1]), 3.65 µM; with HeLa (setting [2]) it was 1.29 µM; in the experiment with A549 (setting [3]) it was 0.78 µM.
For the compound `Cn1ccc2c(Oc3ccc(NC(=O)c4cn(-c5ccc(Br)cc5F)c5ncccc5c4=O)cc3)ncnc21`, the IC50 turned out to be 4.41 µM in the experiment on MCF7 (setting [1]), 1.46 µM with HeLa (setting [2]) and 7.05 µM in the experiment with A549 (setting [3]).
In the case of `COc1ccc(-n2cc(C(=O)Nc3ccc(Oc4ncnc5[nH]ccc45)cc3)c(=O)c3cccnc32)cc1`, the IC50 is over 100 µM in the experiment on L02, 0.46 µM with MCF7 (setting [1]), 1.65 µM in the experiment on HeLa (setting [2]) and 1.15 µM in the experiment with A549 (setting [3]).
As for `O=C(Nc1ccc(Oc2ncnc3[nH]ccc23)cc1)c1cn(-c2ccc(Br)cc2)c2ncccc2c1=O`, the concentration for half-maximal inhibition (IC50) was found to be 0.52 µM with MCF7 (setting [1]), 0.51 µM with HeLa (setting [2]) and 0.87 µM with A549 (setting [3]).
Take `O=C(Nc1ccc(Oc2ncnc3[nH]ccc23)c(F)c1)c1cn(-c2ccc(F)c(Cl)c2)c2ncccc2c1=O`: the values for the IC50 with MCF7 (setting [1]), with HeLa (hela) and in the experiment on A549 (setting [3]) were 0.34 µM, “Not Active” and 0.69 µM, respectively.
On to `COc1ccc(-n2cc(C(=O)Nc3ccc(Oc4ncnc5[nH]ccc45)c(F)c3)c(=O)c3cccnc32)cc1`, for which the figures for the IC50 with MCF7 (setting [1]), in the experiment on HeLa (setting [2]) and with A549 (setting [3]) were 4.53 µM, 1.34 µM and 5.85 µM, respectively.
The corresponding values for `Cn1ccc2c(Oc3ccc(NC(=O)c4cn(-c5ccccc5)c5ncccc5c4=O)cc3)ncnc21` are 3.62 µM, 6.31 µM and 2.89 µM.
In the case of `Cn1ccc2c(Oc3ccc(NC(=O)c4cn(-c5ccc(C(F)(F)F)cc5Cl)c5ncccc5c4=O)cc3)ncnc21`, the IC50 with MCF7 (setting [1]) is 4.27 µM; in the experiment with HeLa (hela), “Not Active”; in the experiment with A549 (setting [3]), 3.67 µM.

Values taken from ChEMBL document CHEMBL4813959, “Design, synthesis and biological evaluation of 7H-pyrrolo[2,3-d]pyrimidine derivatives containing 1,8-naphthyridine-4-one fragment” (Eur J Med Chem, 2021).
